{"data": "Experimental data from different studies", "target": "Serine/threonine-protein kinase Nek7 (NEK7, Homo sapiens, UniProt Q8TDX7)", "note": "Protocols differ between the studies behind these lines."}
{"Structure (SMILES)": "Nc1ncnc2occ(-c3ccc(NC(=O)Nc4cc(C(F)(F)F)ccc4F)cc3)c12", "effect on": "cell-free assay", "action": "inhibitor", "tested at": "20 µM", "quantity": "remaining signal", "result": "4%"}
{"Structure (SMILES)": "C[C@@]1(Cc2ccc(C#N)cc2)C(=O)N(c2cc(Cl)cc(Cl)c2)c2ncc(C(=O)NC3(c4nc(C5CCC5)no4)CC3)n21", "effect on": "cell-free assay", "method": "competition with immobilised ligand", "tested at": "1 µM", "quantity": "remaining binding", "result": "100%"}
{"Structure (SMILES)": "CCCOc1ccc(OC)c(F)c1C(=O)c1ccc(C(=O)N[C@@H]2CNC[C@H]2NC(=O)c2ccc3[nH]ncc3c2)cc1", "effect on": "enzyme activity", "action": "inhibitor", "tested at": "10 µM", "quantity": "remaining activity", "result": "96%"}
{"Structure (SMILES)": "CCN1CCC2(CC1)NC(=O)c1c(c3ccc(Cl)c(Cl)c3n1C)C2C#N (racemic)", "effect on": "thermal stability", "method": "DSF", "tested at": "10 µM", "quantity": "ΔTm", "result": "-0.2 °C"}
{"Structure (SMILES)": "O=C(Nc1cnn(-c2csc(C(=O)NC3COC3)c2)c1)Nc1c(F)cccc1Cl", "effect on": "enzyme activity", "action": "inhibitor", "tested at": "5 µM", "quantity": "remaining activity", "result": "88.1%"}
{"Structure (SMILES)": "Cn1c2c(c3ccc(Cl)c(Cl)c31)C(C#N)C(C)(C)NC2=O (stereo not shown)", "effect on": "thermal stability", "method": "DSF", "tested at": "10 µM", "quantity": "ΔTm", "result": "-0.6 °C"}
{"Structure (SMILES)": "Cc1ccc(Nc2nccc(N(C)c3ccc4c(C)n(C)nc4c3)n2)cc1S(N)(=O)=O", "effect on": "enzyme activity", "action": "inhibitor", "tested at": "0.3 µM", "quantity": "inhibition", "result": "-6%"}
{"Structure (SMILES)": "COc1cccc2c(NCc3ccccc3)nc(-n3c(N)nc4ccccc43)nc12", "effect on": "target engagement in cells", "action": "inhibitor", "method": "chemoproteomics", "tested at": "20 mM", "quantity": "inhibition", "result": "-1%"}
{"Structure (SMILES)": "CCCCN(CCCC)C(=O)CN1C[C@H](c2cc(OC)c3c(c2)OCO3)[C@@H](C(=O)O)[C@@H]1CC(C)(C)CCC", "effect on": "cell-free assay", "method": "competition with immobilised ligand", "tested at": "1 µM", "quantity": "remaining binding", "result": "100%"}
{"Structure (SMILES)": "Cn1c2c(c3ccc(Cl)c(Cl)c31)C(C#N)C1(CCOCC1)NC2=O (stereo not shown)", "effect on": "thermal stability", "method": "DSF", "tested at": "10 µM", "quantity": "ΔTm", "result": "-0.5 °C"}
{"Structure (SMILES)": "CC(C)(C)c1nc2c(s1)c1nc(N)ncc1c1ccc(NS(=O)(=O)c3c(F)cccc3F)c(F)c12", "effect on": "enzyme activity", "action": "inhibitor", "method": "radiometric", "tested at": "1 µM", "quantity": "remaining activity", "result": "27%"}
{"Structure (SMILES)": "O=C(O)[C@H]1[C@H](Cn2nnc3ccccc3c2=O)CC[C@@H]1C(=O)c1ccc(OCCC2CCOCC2)cc1", "effect on": "cell-free assay", "method": "competition with immobilised ligand", "tested at": "1 µM", "quantity": "remaining binding", "result": "100%"}
{"Structure (SMILES)": "Cc1ccc(NC(=O)c2ccc(C)c(C(F)(F)F)c2)cc1C#Cc1nn(C2CCC(O)CC2)c2ncnc(N)c12 (stereo not shown)", "effect on": "cell-free assay", "tested at": "10 µM", "quantity": "remaining signal", "result": "98%"}
{"Structure (SMILES)": "CS(=O)(=O)CCNCc1ccc(-c2ccc3ncnc(Nc4ccc(OCc5cccc(F)c5)c(Cl)c4)c3c2)o1", "effect on": "cell-free assay", "tested at": "0.5 µM", "quantity": "remaining signal", "result": "98.7%"}
{"Structure (SMILES)": "CNC(=O)c1cc(Oc2ccc(NC(=O)Nc3ccc(Cl)c(C(F)(F)F)c3)cc2)ccn1", "effect on": "enzyme activity", "action": "inhibitor", "tested at": "10 µM", "quantity": "inhibition", "result": "-7%"}
{"Structure (SMILES)": "Cn1c2c(c3ccc(Cl)c(Cl)c31)C(C#N)C1(CCN(C(=O)OC(C)(C)C)CC1)NC2=O (racemic)", "effect on": "thermal stability", "method": "DSF", "tested at": "10 µM", "quantity": "ΔTm", "result": "0 °C"}
{"Structure (SMILES)": "Cc1sc(C(=O)NC2COC2)cc1-n1cc(NC(=O)Nc2c(F)cccc2Cl)cn1", "effect on": "enzyme activity", "action": "inhibitor", "tested at": "10 µM", "quantity": "remaining activity", "result": "100%"}
{"Structure (SMILES)": "CN1CC(Oc2cnc(C#N)cc2-c2ccn3nc(NC(=O)C4CC4)cc3c2)C1", "effect on": "enzyme activity", "action": "inhibitor", "tested at": "1 µM", "quantity": "inhibition", "result": "0%"}
{"Structure (SMILES)": "Clc1ccc(Nc2nnc(Cc3ccncc3)c3ccccc23)cc1", "effect on": "cell-free assay", "tested at": "0.5 µM", "quantity": "remaining signal", "result": "96.8%"}
{"Structure (SMILES)": "CCN(CC)CCNC(=O)c1c(C)[nH]c(/C=C2\\C(=O)Nc3ccc(F)cc32)c1C", "effect on": "enzyme activity", "action": "inhibitor", "tested at": "10 µM", "quantity": "inhibition", "result": "-6%"}
{"Structure (SMILES)": "Cc1cnc(NC2CCOCC2)nc1-n1cnc(C(=O)NC(CN)c2cc(F)cc(Cl)c2)c1 (stereo not shown)", "effect on": "enzyme activity", "action": "inhibitor", "method": "radiometric", "tested at": "1 µM", "quantity": "remaining activity", "result": "99%"}
{"Structure (SMILES)": "Cc1c[nH]c2nccc(Oc3c(F)cc(Nc4cc(Cl)nc(N)n4)cc3F)c12", "effect on": "cell-free assay", "method": "competition with immobilised ligand", "tested at": "0.1 µM", "quantity": "remaining binding", "result": "100%"}
{"Structure (SMILES)": "Cc1cc(NC(=O)c2cccc3cc(-c4cccc5[nH]nc(N)c45)ccc23)ccc1F", "effect on": "enzyme activity", "action": "inhibitor", "tested at": "0.1 µM", "quantity": "activity vs control", "result": "96%"}
{"Structure (SMILES)": "CN([C@@H]1CCc2c(CC(=O)O)c3cc(S(C)(=O)=O)ccc3n2C1)S(=O)(=O)c1ccc(F)cc1", "effect on": "cell-free assay", "method": "competition with immobilised ligand", "tested at": "1 µM", "quantity": "remaining binding", "result": "98%"}
{"Structure (SMILES)": "CCN1CCN(Cc2ccc(NC(=O)c3ccc(C)c(Oc4ccnc5[nH]ccc45)c3)cc2C(F)(F)F)CC1", "effect on": "target engagement in cells", "action": "inhibitor", "method": "chemoproteomics", "cell line": "A-375", "tested at": "0.5 µM", "quantity": "inhibition", "result": "-0.545%"}
{"Structure (SMILES)": "CC(C)(O)c1cncc(-c2nc3ccc(F)cc3n2C2CC2)c1", "effect on": "cell-free assay", "method": "competition with immobilised ligand", "tested at": "1 µM", "quantity": "remaining binding", "result": "100%"}
{"Structure (SMILES)": "O=C1Nc2ccc(Cl)cc2C1=Cc1cc(Cl)c(O)c(Cl)c1", "effect on": "cell-free assay", "tested at": "0.5 µM", "quantity": "remaining signal", "result": "100%"}
{"Structure (SMILES)": "C[C@@H](c1cccc(C#N)c1)n1cc(Cl)cc(C(N)=O)c1=N", "effect on": "cell-free assay", "method": "competition with immobilised ligand", "tested at": "1 µM", "quantity": "remaining binding", "result": "89%"}
{"Structure (SMILES)": "CCC1(CC)NC(=O)c2c(c3ccc(Cl)c(Cl)c3n2C)C1C#N (stereo not shown)", "effect on": "thermal stability", "method": "DSF", "tested at": "10 µM", "quantity": "ΔTm", "result": "-0.4 °C"}
{"Structure (SMILES)": "O=C1NC(c2ccccn2)Sc2ccccc21 (stereo not shown)", "effect on": "cell-free assay", "method": "competition with immobilised ligand", "tested at": "1 µM", "quantity": "remaining binding", "result": "68%"}
{"Structure (SMILES)": "CCCS(=O)(=O)Nc1ccc(F)c(C(=O)c2c[nH]c3ncc(-c4ccc(Cl)cc4)cc23)c1F", "effect on": "enzyme activity", "action": "inhibitor", "tested at": "1 µM", "quantity": "inhibition", "result": "< 10%"}
